Measured values from ChEMBL document CHEMBL5724801, “EUbOPEN Chemogenomics Library - Multiplex” (2024).
Several values for one entry are separate records, joined by “and”; a condition that tells them apart may be missing. Equal values may be shown once.

Test system: Fibroblast
Test: Multiplex assay against human fibroblast
Assay type: toxicity, cell-based
How it was run: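 Imaging took place on a CQ1 microscope at 37°C and 5% CO2 once compound had been added to live cells stained at seeding with Hoechst33342, BioTracker Green Microtubule Cytoskeleton Dye, MitoTracker Red and Annexin V Alexa Fluor 680. CellPathfinder machine-learning gating classed cells as Hoechst high-intensity objects or normal cells, classed normal cells as having healthy, pyknosed or fragmented nuclei, and classed pyknosed cells as mitotic or apoptotic. Tubulin, mitochondrial-mass and membrane-permeability phenotypes are per cents of the healthy-nucleus cells.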

[1] = 12 h, 1 µM, compound concentration 1 uM
[2] = 12 h, 10 µM, compound concentration 10 uM
[3] = 24 h, 1 µM, compound concentration 1 uM
[4] = 24 h, 10 µM, compound concentration 10 uM
[5] = 48 h, 1 µM, compound concentration 1 uM
[6] = 48 h, 10 µM, compound concentration 10 uM

CN1C[C@H](C(=O)N[C@]2(C)O[C@@]3(O)[C@@H]4CCCN4C(=O)[C@H](Cc4ccccc4)N3C2=O)C[C@@H]2c3cccc4[nH]cc(c34)C[C@H]21.CS(=O)(=O)O [DIHYDROERGOTAMINE MESYLATE]
Population Apoptotic (%) [1]: 25% and 47% | Population Fragmented Nuclei (%) [1]: 13% and 32% | Population Healthy Nuclei (%) [1]: 70% and 51% | Population Hoechst High Intensity Objects (%) [1]: 1% and 7% | Population Membrane Permeable-Phenotype (%) [1]: 1% and 6% | Population Mitochondria Different-Phenotype (%) [1]: 1% and 5% | Population Mitotic Cells (%) [1]: 75% and 52% | Population Normal (%) [1]: 98% and 92% | Population Pyknosed Nuclei (%) [1]: 16% | Population Tubulin-Different-Phenotype (%) [1]: 23% and 31% | Total Cell Count [1]: 127 and 155 | Population Apoptotic (%) [2]: 57% and 31% | Population Fragmented Nuclei (%) [2]: 27% and 33% | Population Healthy Nuclei (%) [2]: 65% and 45% | Population Hoechst High Intensity Objects (%) [2]: 0% and 8% | Population Membrane Permeable-Phenotype (%) [2]: 0% and 2% | Population Mitochondria Different-Phenotype (%) [2]: 5% and 0% | Population Mitotic Cells (%) [2]: 42% and 68% | Population Normal (%) [2]: 100% and 91% | Population Pyknosed Nuclei (%) [2]: 7% and 21% | Total Cell Count [2]: 92 and 114 | Population Apoptotic (%) [3]: 38% and 47% | Population Fragmented Nuclei (%) [3]: 14% and 30% | Population Healthy Nuclei (%) [3]: 75% and 56% | Population Hoechst High Intensity Objects (%) [3]: 1% and 4% | Population Membrane Permeable-Phenotype (%) [3]: 0% and 7% | Population Mitochondria Different-Phenotype (%) [3]: 0% and 3% | Population Mitotic Cells (%) [3]: 61% and 52% | Population Normal (%) [3]: 98% and 95% | Population Pyknosed Nuclei (%) [3]: 10% and 13% | Population Tubulin-Different-Phenotype (%) [3]: 18% and 50% | Total Cell Count [3]: 130 and 149 | Population Apoptotic (%) [4]: 55% and 31% | Population Fragmented Nuclei (%) [4]: 17% and 35% | Population Healthy Nuclei (%) [4]: 72% and 43% | Population Hoechst High Intensity Objects (%) [4]: 1% and 5% | Population Membrane Permeable-Phenotype (%) [4]: 0% and 6% | Population Mitochondria Different-Phenotype (%) [4]: 1% and 0% | Population Mitotic Cells (%) [4]: 44% and 68% | Population Normal (%) [4]: 98% and 94% | Population Pyknosed Nuclei (%) [4]: 10% and 20% | Total Cell Count [4]: 89 and 113 | Population Apoptotic (%) [5]: 57% and 53% | Population Fragmented Nuclei (%) [5]: 20% and 38% | Population Healthy Nuclei (%) [5]: 68% and 50% | Population Hoechst High Intensity Objects (%) [5]: 1% and 5% | Population Membrane Permeable-Phenotype (%) [5]: 0% and 6% | Population Mitochondria Different-Phenotype (%) [5]: 2% and 6% | Population Mitotic Cells (%) [5]: 42% and 46% | Population Normal (%) [5]: 98% and 94% | Population Pyknosed Nuclei (%) [5]: 10% and 11% | Population Tubulin-Different-Phenotype (%) [5]: 30% and 48% | Total Cell Count [5]: 134 and 139 | Population Apoptotic (%) [6]: 63% and 76% | Population Fragmented Nuclei (%) [6]: 21% and 44% | Population Healthy Nuclei (%) [6]: 65% and 44% | Population Hoechst High Intensity Objects (%) [6]: 3% | Population Membrane Permeable-Phenotype (%) [6]: 1% and 11% | Population Mitochondria Different-Phenotype (%) [6]: 3% and 5% | Population Mitotic Cells (%) [6]: 36% and 23% | Population Normal (%) [6]: 96% | Population Pyknosed Nuclei (%) [6]: 12% and 10% | Population Tubulin-Different-Phenotype (%) [6]: 20% and 55% | Total Cell Count [6]: 91 and 126

Cc1cc(C)c(NC(=O)C2CC3CCC2C3)c(C)c1 (configuration not stated)
Population Apoptotic (%) [1]: 12% and 10% | Population Fragmented Nuclei (%) [1]: 14.14% and 5.66% | Population Healthy Nuclei (%) [1]: 59.69% and 81.76% | Population Hoechst High Intensity Objects (%) [1]: 0% | Population Membrane Permeable-Phenotype (%) [1]: 3.51% and 5.38% | Population Mitochondria Different-Phenotype (%) [1]: 7.02% and 6.92% | Population Mitotic Cells (%) [1]: 88% and 90% | Population Normal (%) [1]: 100% | Population Pyknosed Nuclei (%) [1]: 26.18% and 12.58% | Population Tubulin-Different-Phenotype (%) [1]: 12.28% and 22.31% | Total Cell Count [1]: 191 and 159 | Population Apoptotic (%) [2]: 10% and 7.69% | Population Fragmented Nuclei (%) [2]: 12.88% and 9.48% | Population Healthy Nuclei (%) [2]: 62.58% and 78.2% | Population Hoechst High Intensity Objects (%) [2]: 0% | Population Membrane Permeable-Phenotype (%) [2]: 3.92% and 3.64% | Population Mitochondria Different-Phenotype (%) [2]: 10.78% and 7.27% | Population Mitotic Cells (%) [2]: 90% and 92.31% | Population Normal (%) [2]: 100% | Population Pyknosed Nuclei (%) [2]: 24.54% and 12.32% | Population Tubulin-Different-Phenotype (%) [2]: 11.76% and 19.39% | Total Cell Count [2]: 163 and 211 | Population Apoptotic (%) [3]: 16.28% and 15.38% | Population Fragmented Nuclei (%) [3]: 13.89% and 7.5% | Population Healthy Nuclei (%) [3]: 66.2% and 84.38% | Population Hoechst High Intensity Objects (%) [3]: 0% | Population Membrane Permeable-Phenotype (%) [3]: 9.09% and 3.7% | Population Mitochondria Different-Phenotype (%) [3]: 5.59% and 6.67% | Population Mitotic Cells (%) [3]: 83.72% and 84.62% | Population Normal (%) [3]: 100% | Population Pyknosed Nuclei (%) [3]: 19.91% and 8.12% | Population Tubulin-Different-Phenotype (%) [3]: 12.59% and 16.3% | Total Cell Count [3]: 216 and 160 | Population Apoptotic (%) [4]: 9.38% and 12% | Population Fragmented Nuclei (%) [4]: 8.88% and 6.07% | Population Healthy Nuclei (%) [4]: 72.19% and 82.24% | Population Hoechst High Intensity Objects (%) [4]: 0% | Population Membrane Permeable-Phenotype (%) [4]: 7.38% and 2.84% | Population Mitochondria Different-Phenotype (%) [4]: 7.38% and 8.52% | Population Mitotic Cells (%) [4]: 90.62% and 88% | Population Normal (%) [4]: 100% | Population Pyknosed Nuclei (%) [4]: 18.93% and 11.68% | Population Tubulin-Different-Phenotype (%) [4]: 22.13% and 22.73% | Total Cell Count [4]: 169 and 214 | Population Apoptotic (%) [5]: 30.77% and 13.33% | Population Fragmented Nuclei (%) [5]: 8.78% and 7.14% | Population Healthy Nuclei (%) [5]: 84.88% and 83.12% | Population Hoechst High Intensity Objects (%) [5]: 0% | Population Membrane Permeable-Phenotype (%) [5]: 1.15% and 5.47% | Population Mitotic Cells (%) [5]: 69.23% and 86.67% | Population Normal (%) [5]: 100% | Population Pyknosed Nuclei (%) [5]: 6.34% and 9.74% | Population Tubulin-Different-Phenotype (%) [5]: 8.62% and 19.53% | Total Cell Count [5]: 205 and 154 | Population Apoptotic (%) [6]: 50% and 17.65% | Population Fragmented Nuclei (%) [6]: 9.04% and 4.07% | Population Healthy Nuclei (%) [6]: 87.77% and 88.24% | Population Hoechst High Intensity Objects (%) [6]: 0% | Population Membrane Permeable-Phenotype (%) [6]: 1.82% and 2.56% | Population Mitochondria Different-Phenotype (%) [6]: 10.91% and 6.15% | Population Mitotic Cells (%) [6]: 50% and 82.35% | Population Normal (%) [6]: 100% | Population Pyknosed Nuclei (%) [6]: 3.19% and 7.69% | Total Cell Count [6]: 188 and 221

C=CC(=O)Nc1cc(Nc2nccc(-n3cc(CN(C)C)c(-c4ccccc4)n3)n2)c(OC)cc1N1CCOCC1 [LAZERTINIB]
Population Fragmented Nuclei (%) [1]: 17.06% and 10.42% | Population Healthy Nuclei (%) [1]: 39.41% and 72.59% | Population Hoechst High Intensity Objects (%) [1]: 0% | Population Membrane Permeable-Phenotype (%) [1]: 5.97% and 4.26% | Population Mitochondria Different-Phenotype (%) [1]: 13.43% and 12.77% | Population Mitotic Cells (%) [1]: 97.3% and 84.09% | Population Normal (%) [1]: 100% | Population Pyknosed Nuclei (%) [1]: 43.53% and 16.99% | Population Tubulin-Different-Phenotype (%) [1]: 26.87% and 71.81% | Total Cell Count [1]: 170 and 259 | Population Apoptotic (%) [2]: 18.84% and 24.56% | Population Fragmented Nuclei (%) [2]: 21.15% and 12.73% | Population Healthy Nuclei (%) [2]: 34.62% and 72.47% | Population Hoechst High Intensity Objects (%) [2]: 0% | Population Membrane Permeable-Phenotype (%) [2]: 1.85% and 8.24% | Population Mitochondria Different-Phenotype (%) [2]: 48.15% and 27.24% | Population Mitotic Cells (%) [2]: 81.16% and 75.44% | Population Normal (%) [2]: 100% | Population Pyknosed Nuclei (%) [2]: 44.23% and 14.81% | Population Tubulin-Different-Phenotype (%) [2]: 55.56% and 80.65% | Total Cell Count [2]: 156 and 385 | Population Fragmented Nuclei (%) [3]: 8.12% and 9.88% | Population Healthy Nuclei (%) [3]: 60.62% and 75.1% | Population Hoechst High Intensity Objects (%) [3]: 0% | Population Membrane Permeable-Phenotype (%) [3]: 6.19% and 3.68% | Population Mitochondria Different-Phenotype (%) [3]: 23.71% and 17.89% | Population Mitotic Cells (%) [3]: 90% and 52.63% | Population Normal (%) [3]: 100% | Population Pyknosed Nuclei (%) [3]: 31.25% and 15.02% | Population Tubulin-Different-Phenotype (%) [3]: 34.02% and 66.32% | Total Cell Count [3]: 160 and 253 | Population Apoptotic (%) [4]: 52.31% and 34.69% | Population Healthy Nuclei (%) [4]: 37.75% and 81.53% | Population Hoechst High Intensity Objects (%) [4]: 0% | Population Membrane Permeable-Phenotype (%) [4]: 5.26% and 2.72% | Population Mitochondria Different-Phenotype (%) [4]: 43.86% and 34.14% | Population Mitotic Cells (%) [4]: 47.69% and 65.31% | Population Normal (%) [4]: 100% | Population Tubulin-Different-Phenotype (%) [4]: 57.89% and 76.44% | Total Cell Count [4]: 151 and 406 | Population Apoptotic (%) [5]: 16.67% and 20.83% | Population Fragmented Nuclei (%) [5]: 12.14% and 10.42% | Population Healthy Nuclei (%) [5]: 77.46% and 80.31% | Population Hoechst High Intensity Objects (%) [5]: 0% | Population Membrane Permeable-Phenotype (%) [5]: 0.75% and 1.92% | Population Mitochondria Different-Phenotype (%) [5]: 11.19% and 8.17% | Population Mitotic Cells (%) [5]: 83.33% and 79.17% | Population Normal (%) [5]: 100% | Population Pyknosed Nuclei (%) [5]: 10.4% and 9.27% | Population Tubulin-Different-Phenotype (%) [5]: 27.61% and 62.5% | Total Cell Count [5]: 173 and 259 | Population Apoptotic (%) [6]: 64.71% and 51.61% | Population Fragmented Nuclei (%) [6]: 24.65% and 10.26% | Population Healthy Nuclei (%) [6]: 51.41% and 82.52% | Population Hoechst High Intensity Objects (%) [6]: 0% | Population Membrane Permeable-Phenotype (%) [6]: 1.37% and 2.82% | Population Mitotic Cells (%) [6]: 35.29% and 48.39% | Population Normal (%) [6]: 100% | Population Tubulin-Different-Phenotype (%) [6]: 49.32% and 60.73%
